Results: paper PMC9839614 (Cancer cell, 2022)

Legend:
[1] = first-in-human study, advanced solid tumors; cited from earlier work
[2] = test system: venetoclax-resistant MOLM-13 cell lines; assay: Drug treatment IC50 measurement; assay type: cell-based, human
Method in brief: (§1)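 MOLM-13 cells (parental or venetoclax-resistant) were plated and exposed to the test compound across a range of concentrations, with at least three technical replicates per concentration per cell line. Viability was read by CellTiter-Glo luminescence. IC50 was calculated from technical triplicates within each experiment, over n=3 experiments, and reported as mean with SEM.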

[3] = test system: RNA splicing in MOLM-13 cells; assay: RNA-seq alternative splicing analysis; assay type: cell-based, human; details: 48 hours, SM09419 100 nM, venetoclax 10 nM
Method in brief: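 Total RNA was extracted from MOLM-13 cells with an RNeasy column kit for RNA-seq. Before downstream analysis, FASTQ reads were trimmed of sequencing adapters and of low-quality reads (Q<15).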

MOLM-13 parental cells = assay: Drug treatment IC50 measurement; assay type: cell-based; details: Homo sapiens, MOLM-13, read-out: IC50 (cell viability)
Method in brief: as §1

| IC50 ([2]; Homo sapiens, MOLM-13, 504 h, read-out: IC50 (cell viability)) [nM] | Structure (SMILES) | Grade 3 anemia rate [1] [%] | IC50 of resistant cell lines relative to parental cells ([2]; venetoclax-resistant vs parental MOLM-13) | Effect on RNA splicing [3] | IC50 (MOLM-13 parental cells) [nM] |
| --- | --- | --- | --- | --- | --- |
| – | CN1CCN(c2cc(C(=O)Nc3cc4cc(-c5cnn(C)c5)ccc4cn3)ccn2)CC1 [Cirtuvivint] | < 15 | – | – | – |
| > 99 | CC1(C)CCC(CN2CCN(c3ccc(C(=O)NS(=O)(=O)c4ccc(NCC5CCOCC5)c([N+](=O)[O-])c4)c(Oc4cnc5[nH]ccc5c4)c3)CC2)=C(c2ccc(Cl)cc2)C1 [venetoclax] | – | approximately six times greater | no significant effects on RNA splicing | ~15 |
